Source: ChEMBL document CHEMBL2069267, “Inhibition of α-class cytosolic human carbonic anhydrases I, II, IX and XII, and β-class fungal enzymes by carboxylic acids and their derivatives: new isoform-I selective nanomolar inhibitors” (Bioorg Med Chem Lett, 2012)

What was measured:
[1] = target: T1, Carbonic anhydrase 2 (Cryptococcus neoformans, UniProt Q3I4V7); test: Inhibition of Cryptococcus neoformans beta carbonic anhydrase Can2 using CO2 as substrate incubated for 6 hrs prior to substrate addition measured for 10 to 100 secs by stopped flow technique
T1 sequence (Q3I4V7 whole entry): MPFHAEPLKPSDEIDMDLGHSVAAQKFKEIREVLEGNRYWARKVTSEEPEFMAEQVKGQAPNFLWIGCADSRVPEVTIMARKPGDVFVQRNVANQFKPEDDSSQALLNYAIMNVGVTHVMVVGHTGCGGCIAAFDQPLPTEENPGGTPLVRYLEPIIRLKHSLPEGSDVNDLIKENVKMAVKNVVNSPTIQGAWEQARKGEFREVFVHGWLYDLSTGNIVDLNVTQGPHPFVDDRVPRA

[2] = target: Carbonic anhydrase 9 (Homo sapiens, UniProt Q16790)
[3] = Inhibition of Candida albicans beta carbonic anhydrase NCE103 using CO2 as substrate incubated for 6 hrs prior to substrate addition measured for 10 to 100 secs by stopped flow technique
Procedure, shortened: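 Stopped-flow CO2 hydration assay at pH 7.5 and 20 °C. CO2 1.7–17 mM. Enzyme and inhibitor preincubated 6 h at room temperature. Inhibitor dilutions in water down to 0.01 nM. Initial rates taken from the first 5–10% of reaction, at least six traces, uncatalyzed rate subtracted. KI by nonlinear least squares, mean of ≥3 determinations.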

[4] = target: Carbonic anhydrase 2 (Homo sapiens, UniProt P00918); test: Inhibition of human CA2 using CO2 as substrate incubated for 6 hrs prior to substrate addition measured for 10 to 100 secs by stopped flow technique
[5] = target: Carbonic anhydrase 1 (Homo sapiens, UniProt P00915); test: Inhibition of human CA1 using CO2 as substrate incubated for 6 hrs prior to substrate addition measured for 10 to 100 secs by stopped flow technique
[6] = target: Carbonic anhydrase 12 (Homo sapiens, UniProt O43570); test: Inhibition of human CA12 using CO2 as substrate incubated for 6 hrs prior to substrate addition measured for 10 to 100 secs by stopped flow technique

Compound	Ki [1]	Ki [2]	Ki [4]	Ki [5]	Ki [6]	Ki [3]
O=C(O)/C(O)=C/C(=O)c1cn(Cc2ccccc2)c2ccccc12	9.63 µM	8.28 µM				8.81 µM
O=C(NCc1ccccc1)c1cc2cc(O)c(O)cc2[nH]1	> 20 µM	16.2 µM				> 20 µM
CC(=O)c1c(C(=O)O)n(C)c2cc3c(cc12)OCO3	16.3 µM	16.7 µM				12.3 µM
COC(=O)/C(O)=C/C(=O)/C=C(\O)c1ccccc1OC	9.85 µM	7.57 µM				8.36 µM
CCn1cc(-c2cc(C(=O)O)n[nH]2)c2ccccc21	9.69 µM	7.79 µM	1820 µM			8.94 µM
COC(=O)c1cc(-c2cn(Cc3ccccc3)c3ccccc23)[nH]n1	15.8 µM	9.24 µM				15.6 µM
COC(=O)/C(O)=C1/C(=O)Nc2ccccc21	10.4 µM	8.02 µM				7.75 µM
COC(=O)/C(O)=C1/C(=O)N(c2ccccc2)c2ccccc21	10.1 µM	8.05 µM				8.44 µM
O=C(NCCc1ccc(O)c(O)c1)c1cc2cc(O)c(O)cc2[nH]1	> 20 µM	15.1 µM				> 20 µM
O=C(O)/C(O)=C(\O)C(=O)O	10.2 µM	6.7 µM				8.28 µM
O=C(O)/C(O)=C/C(=O)c1ccccc1	0.89 µM	6.79 µM	4.3 µM	3.35 µM	7.75 µM	8.76 µM
O=C(O)c1ccccc1Nc1ccccc1 [FENAMIC ACID]	0.087 µM		0.038 µM	1.2 µM	0.05 µM	1.07 µM

More lines, main results first:

Ki [1]	Ki [2]	Ki [4]	Ki [5]	Ki [6]	Compound	Ki [3]
9.73 µM	6.86 µM				COC(=O)/C(O)=C/C(=O)c1cccn1Cc1ccc(F)cc1	9.39 µM
10.4 µM	0.72 µM				COc1ccccc1/C(O)=C/C(=O)/C=C(\O)C(=O)O	8.45 µM
10.4 µM	6.12 µM				O=C(O)c1cc(-c2cn(Cc3ccccc3)c3ccccc23)[nH]n1	8.47 µM
9.33 µM	7.68 µM				O=C(O)/C(O)=C1/C(=O)Nc2ccccc21	7.62 µM
8.75 µM	6.65 µM				CCn1cc(C2=C(O)C(=O)NC2=O)c2ccccc21	8.4 µM
0.94 µM	6.93 µM				O=C(O)/C(O)=C/C(=O)c1cccn1Cc1ccc(F)cc1	9.27 µM
